Assay results gathered from unrelated publications.
Effect on: metabolic stability

| Structure (SMILES) | system | setting | half-life [min] |
| --- | --- | --- | --- |
| CNC(=O)[C@H](Cc1c[nH]cn1)NC(=O)CN(CCCc1ccccc1)CC(=O)OC | male mouse, liver microsomes | 1 µM, pH 7.4 | 26 |
| CN(C)CCN1CCN(c2nc(NCc3cccc(Cl)c3)c3cc(-c4ccc(=O)n(C)c4)ccc3n2)CC1 | mouse, liver microsomes | – | 53 |
| Cc1ccc(S(=O)(=O)Nc2cccc(-c3nnn[nH]3)c2)cc1C(F)(F)F | mouse, liver microsomes | – | 38 |
| CCCCOC(=O)NS(=O)(=O)c1sc(CC(C)C)cc1-c1ccc2c(c1)CN(C(C)=O)CC2 | mouse, liver microsomes | 1 µM, pH 7.4 | 2.2 |
| O=C(N[C@H](Cc1c[nH]c2ccccc12)C(=O)Nc1ccncc1)c1ccc(-c2cccc(F)c2)cc1F | mouse, liver microsomes | – | 27 |
| Cc1ccc(-n2sc3ccccc3c2=O)cc1 | mouse, liver microsomes | – | < 60 |
| O=c1ccc2ccccc2o1 | mouse, liver microsomes | 50 µM, pH 7.4 | 72 |
| CC(C)NCC(O)COc1cccc2ccccc12 (stereo not drawn) | mouse, liver microsomes | 1 µM | 11.5 |
| C/C(=N\OCCN)c1cccc(C(C)(C)NC(=O)Nc2ccc(Cl)c([N+](=O)[O-])c2)c1 | mouse, liver microsomes | – | > 120 |
| COc1cc2[nH]c(C#N)cc2c(C)c1CN1CCC(Nc2ncnc3sc(CC(F)(F)F)cc23)CC1 | CD-1 mouse, liver microsomes | 1 µM, pH 7.4 | > 30 |
| CCCCOC(=O)NS(=O)(=O)c1sc(CC(C)C)cc1-c1cccc2c1CN(C(C)=O)C2 | mouse, liver microsomes | 1 µM, pH 7.4 | 6.9 |
| N=c1c2c(-c3ccccc3)c(-c3ccccc3)n(Cc3ccccc3)c2ncn1[C@H]1CC[C@H](O)CC1 | male CD-1 mouse, liver microsomes | 1 µM, pH 7.4 | > 120 |
| O=C(Nc1ccc2sc(-c3ccc(F)c(F)c3)nc2c1)N1CC[C@H](F)C1 | mouse, liver microsomes | 1.5 µM | ≥ 60 |
| CC[C@@H]1C=CC(=O)O[C@@H]1C[C@@H](O)[C@H](C)[C@H](OC)[C@@H](C)Cc1ccc(F)cc1 | mouse, liver microsomes | – | < 2.3 |
| CCCCOC(=O)NS(=O)(=O)c1sc(CC(C)C)cc1-c1ccc2c(c1)CCN(C(C)=O)C2 | mouse, liver microsomes | 1 µM, pH 7.4 | 2.9 |
| CCCC[S+]([O-])c1sc2nc(-c3cccs3)ccc2c1N (stereo not drawn) | female CD-1 mouse, liver S9 | 2 µM, pH 7.5 | 13 |
| CCOC(=O)C1=C(C)N/C(=C/c2cc(C)n(-c3ccc(Br)cc3)c2C)C1=O | mouse, liver microsomes | 1 µM | 28 |
| CC(C)Oc1cccc(-c2cnc(N3CCC(C(N)=O)CC3)s2)c1 | mouse, liver microsomes | 1 µM | > 30 |
| N=C(N)N1CC=C(c2coc(C(=O)Nc3ccc(C4=CCN(C(=N)N)CC4)c(F)c3)c2)CC1 | CD-1 mouse, liver microsomes | 1 µM | > 60 |
| CNC(=O)[C@H](Cc1c[nH]cn1)NC(=O)CN(CC(=O)O)Cc1ccccc1 | male mouse, liver microsomes | 1 µM, pH 7.4 | > 40 |
| Cc1ccc(S(=O)(=O)Nc2cccc(-c3nnn[nH]3)c2)cc1C | mouse, liver microsomes | – | 50 |
| CCOC(=O)NS(=O)(=O)c1sc(CC(C)C)cc1-c1ccc2c(c1)CN(C(C)=O)C2 | mouse, liver microsomes | 1 µM, pH 7.4 | 21 |
| O=C(Nc1ccc(Cl)c(Cl)c1)c1ccc(N2CCNCC2)c([N+](=O)[O-])c1 | CD-1 mouse, liver microsomes | 1 µM, pH 7.4 | > 110 |
| O=C(Nc1ccc(CN2CCOCC2)c(C(F)(F)F)c1)c1ccc(C#Cc2cccc3cnccc23)cn1 | mouse, liver microsomes | – | 13.4 |
| C/C=C/C[C@H](C)[C@@H](OC)[C@@H](C)[C@H](O)C[C@H]1OC(=O)C=C[C@H]1CC | mouse, liver microsomes | – | < 15 |
| CC1=C(C(=O)O)C(=O)/C(=C\c2cc(C)n(-c3ccccc3C(F)(F)F)c2C)N1 | mouse, liver microsomes | 1 µM | 79 |
| O=S(=O)(Nc1cccc(-c2nnn[nH]2)c1)c1ccc(Cl)c2nonc12 | mouse, liver microsomes | – | 81 |

| Structure (SMILES) | system | setting | half-life [min] |
| --- | --- | --- | --- |
| CC(C)NCC(O)COc1cccc2ccccc12 (stereo not drawn) | mouse, liver microsomes | 1 µM, pH 7.4 | 15.8 |
| O=C(c1ccc(F)cc1)C1CCN(CCn2c(=O)[nH]c3ccccc3c2=O)CC1 | mouse, liver microsomes | – | 14.5 |
| C=CC(=O)Nc1cc(OC)c(N2CCC[C@@H](Nc3ncc(Cl)c(-c4c[nH]c5ccccc45)n3)C2)cc1C | mouse, liver microsomes | – | 4.3 |
| CN1CC(Cc2cccc(CNC3(c4ccc(F)cc4)CCCC3)c2)C1 | mouse, liver microsomes | 4.6 µM, pH 7.5 | ~60 |
| CCOC(=O)C1=C(C)N/C(=C/c2cc(C)n(-c3ccc(SC(F)(F)F)cc3)c2C)C1=O | mouse, liver microsomes | 1 µM | 23 |
| CCS(=O)(=O)Nc1ccc(OCCOCCOCCOCCOc2ccc(NS(=O)(=O)CC)cc2-c2cn(C)c(=O)c3ccccc23)c(-c2cn(C)c(=O)c3ccccc23)c1 | mouse, liver microsomes | – | < 2.3 |
| CCOC(=O)C1=C(C)N/C(=C/c2ccn(-c3ccccc3C(F)(F)F)c2)C1=O | mouse, liver microsomes | 1 µM | 11 |
| Cc1cc(S(=O)(=O)Nc2cccc(-c3nnn[nH]3)c2)ccc1C(F)(F)F | mouse, liver microsomes | – | 133 |
| COc1cc(C2Oc3cc([C@H]4Oc5cc(O)cc(O)c5C(=O)[C@@H]4O)ccc3OC2CO)ccc1O (stereo partly drawn) | mouse, liver microsomes | 1 µM | 82.5 |
| CCOC(=O)C1=C(C)N/C(=C/c2cc(C)n(-c3ccc(N4CCOCC4)cc3)c2C)C1=O | mouse, liver microsomes | 1 µM | 57 |
| CNC(=O)[C@H](Cc1c[nH]cn1)NC(=O)CN(CCCc1ccccc1)CC(=O)O | male mouse, liver microsomes | 1 µM, pH 7.4 | > 40 |
| COc1ccc([C@@H](O)[C@@H](CN2CCCC2)NC(=O)CC2Cc3ccccc3C2)cc1F | CD-1 mouse, liver microsomes | 1 µM, pH 7.4 | 2.7 |
| COc1ccc2cc(C(=O)Nc3ccc4c(c3)CN(C3CCC(=O)NC3=O)C4=O)ccc2c1 (stereo not drawn) | mouse, liver microsomes | 2 µM | 180 |
| CCOc1c(O)cc(Br)c2c1CN1CCc3cc(OCC(F)F)c(O)cc3[C@@H]1C2 | mouse, liver S9 | 2 µM, pH 7.4 | 9.63 |
| O=C1CCN(C(=O)Nc2ccc(F)c(C(F)F)c2)[C@@H]2CCCC[C@H]12 | mouse, liver microsomes | – | > 32 |
| CCOC(=O)C1=C(C)N/C(=C/c2cc(C)n(-c3ccc(Cl)cc3)c2C)C1=O | mouse, liver microsomes | 1 µM | 24 |
| C=CC(=O)Nc1cc(F)c(N2CCC[C@@H](Nc3ncc(Cl)c(-c4c[nH]c5ccccc45)n3)C2)cc1C | mouse, liver microsomes | – | 3.9 |
| CCOC(=O)C1=C(C)N/C(=C/c2cc(CC)n(-c3ccccc3C(F)(F)F)c2CC)C1=O | mouse, liver microsomes | 1 µM | 12 |
| O=S(=O)(Nc1cccc(-c2nnn[nH]2)c1)c1cc(Cl)c(Cl)cc1Cl | mouse, liver microsomes | – | 48 |
| O=[N+]([O-])c1ccc(CNc2nc(NCc3cccc(C(F)(F)F)c3)nc3[nH]cnc23)cc1 | mouse, liver microsomes | 1 µM, pH 7.4 | 9 |
| NC(=O)C1CCN(c2nnc(-c3ccc4c(c3)OCCCO4)s2)CC1 | mouse, liver microsomes | 1 µM | > 30 |
| O=C(OC(C(F)(F)F)C(F)(F)F)N1CCc2ccccc2C1 | mouse, liver microsomes | – | 4 |
| COc1cccc(OC)c1CNC(=O)c1cc(C2NC(=O)NC(C)=C2C(=O)Nc2ccc3[nH]ncc3c2)ccc1F (stereo not drawn) | CD-1 mouse, liver microsomes | 1 µM, pH 7.4 | < 4 |
| Cc1cccc(C(=O)Nc2nc(-c3ccccn3)cs2)c1 | CD-1 mouse, liver microsomes | 39.6 µM, pH 7.4 | 6 |
| CCNc1nc2c(c(N3CC(=O)Nc4cc(OC)ccc43)n1)CCC2 | mouse, liver microsomes | – | 5.7 |
| CCOC(=O)C1=C(C)N/C(=C/c2cc(C)n(-c3cccc(OC)c3)c2C)C1=O | mouse, liver microsomes | 1 µM | 12 |
| Fc1ccc2nc(Cc3c[nH]c4c(F)cccc34)[nH]c2c1 | mouse, liver microsomes | pH 7.4 | 7.2 |
